Source: ChEMBL document CHEMBL4190388, “Discovery and Optimization of Indolyl-Containing 4-Hydroxy-2-Pyridone Type II DNA Topoisomerase Inhibitors Active against Multidrug Resistant Gram-negative Bacteria” (J Med Chem, 2018)
Converted amounts (≈) assume the structure as drawn.

Columns and labels:
Mus musculus [1] = assay: AUC (0 to 24 hrs) in CD1 mouse plasma at 3 mg/kg, iv by LC-MS/MS analysis; assay type: ADME, organism-based; parameters: time < 24 hr, dose 3 mg/kg, route intravenous; conditions: in vivo
How it was run: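 CD-1 mice given a single 3 mg/kg iv dose (n = 3) in 3% DMSO/saline; plasma exposure measured.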

Mus musculus [2] = assay: Antibacterial activity against Escherichia coli infected in cyclophosphamide treated neutropenic CD1 mouse septicemia model assessed as mouse survival at 1.5 mg/kg, iv dosed at 1 hr post infection followed by redosing at 5 hrs post infection measured at 96 hrs post infection relative to control; assay type: functional
How it was run: (§1)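 Female CD-1 mice were made neutropenic with cyclophosphamide ip, 150 mg/kg on day −4 and 100 mg/kg on day −1. […] Compound was given iv in 3% DMSO/saline at 1 and 5 h postinfection, n = 6 per group. Percent survival was scored at 96 h postinfection.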

[3] = Fraction unbound in mouse plasma at 1 uM by equilibrium dialysis method; assay type: ADME, cell-free
Mus musculus [4] = assay: Antibacterial activity against Escherichia coli infected in cyclophosphamide treated neutropenic CD1 mouse septicemia model assessed as mouse survival at 3 mg/kg, iv dosed at 1 hr post infection followed by redosing at 5 hrs post infection measured at 96 hrs post infection relative to control; assay type: functional; how it was run: as §1
Mus musculus [5] = assay: AUC (0 to 24 hrs) in CD1 mouse plasma at 10 mg/kg, iv by LC-MS/MS analysis; assay type: ADME, organism-based; parameters: time < 24 hr, dose 10 mg/kg, route intravenous; conditions: in vivo
How it was run: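 CD-1 mice given a single 10 mg/kg iv dose (n = 3), in either 10% DMSO plus 1% Tween 80 in pH 8.0 phosphate buffer or 20% (2-hydroxypropyl)-β-cyclodextrin in pH 4.0 citrate buffer; plasma exposure measured.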

Escherichia coli [6] = assay: Antibacterial activity against wild type Escherichia coli by broth microdilution method; assay type: functional
How it was run: (§2)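 MICs were determined by CLSI broth methods, except that organisms were grown in brain–heart–infusion medium. The panel comprised wild-type and resistant E. coli and A. baumannii strains, including 12 strains whose details are given by reference.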

Acinetobacter baumannii [7] = assay: Antibacterial activity against beta-lactam resistant Acinetobacter baumannii by broth microdilution method; assay type: functional; conditions: Acinetobacter baumannii; how it was run: as §2
Acinetobacter baumannii [8] = assay: Antibacterial activity against carbapenem resistant Acinetobacter baumannii by broth microdilution method; assay type: functional; conditions: Acinetobacter baumannii; how it was run: as §2
Acinetobacter baumannii [9] = assay: Antibacterial activity against quinolone resistant Acinetobacter baumannii by broth microdilution method; assay type: functional; conditions: Acinetobacter baumannii; how it was run: as §2
Escherichia coli [10] = assay: Antibacterial activity against wild type Escherichia coli ATCC 25922 by CLSI M100-S17 protocol based method; assay type: functional
[11] = Oral bioavailability in CD1 mouse plasma by LC-MS/MS analysis; assay type: ADME, organism-based
Escherichia coli [12] = assay: Antibacterial activity against quinolone resistant Escherichia coli by broth microdilution method; assay type: functional; conditions: Escherichia coli; how it was run: as §2
Acinetobacter baumannii [13] = assay: Antibacterial activity against wild type Acinetobacter baumannii by broth microdilution method; assay type: functional; how it was run: as §2
Escherichia coli [14] = assay: Antibacterial activity against beta-lactam resistant Escherichia coli by broth microdilution method; assay type: functional; conditions: Escherichia coli; how it was run: as §2
Escherichia coli [15] = assay: Antibacterial activity against wild type Escherichia coli ATCC 25922 in presence of HSA by CLSI M100-S17 protocol based method; assay type: functional
Escherichia coli [16] = assay: Antibacterial activity against fluoroquinolone resistant Escherichia coli SKM18 by CLSI M100-S17 protocol based method; assay type: functional
Klebsiella pneumoniae = assay: Antibacterial activity against wild type Klebsiella pneumoniae ATCC 35657 by CLSI M100-S17 protocol based method; assay type: functional
Escherichia coli [17] = assay: Antibacterial activity against aminoglycoside resistant Escherichia coli by broth microdilution method; assay type: functional; conditions: Escherichia coli; how it was run: as §2
Escherichia coli [18] = assay: Antibacterial activity against quinolone resistance Escherichia coli isolate ELZ4251 harboring gyrA/parC mutant by CLSI M100-S17 protocol based method; assay type: functional
Acinetobacter baumannii [19] = assay: Antibacterial activity against fluoroquinolone resistant Acinetobacter baumannii isolate MMX2240 by CLSI M100-S17 protocol based method; assay type: functional
Mus musculus [20] = assay: Volume of distribution at steady state in CD1 mouse plasma at 10 mg/kg, iv by LC-MS/MS analysis; assay type: ADME, organism-based; conditions: in vivo
Acinetobacter baumannii [21] = assay: Antibacterial activity against multidrug resistant Acinetobacter baumannii by broth microdilution method; assay type: functional; conditions: Acinetobacter baumannii; how it was run: as §2
Acinetobacter baumannii [22] = assay: Antibacterial activity against wild type Acinetobacter baumannii ATCC BAA-747 by CLSI M100-S17 protocol based method; assay type: functional
Acinetobacter baumannii [23] = assay: Antibacterial activity against aminoglycoside resistant Acinetobacter baumannii by broth microdilution method; assay type: functional; conditions: Acinetobacter baumannii; how it was run: as §2
Escherichia coli [24] = assay: Antibacterial activity against multidrug resistant Escherichia coli by broth microdilution method; assay type: functional; conditions: Escherichia coli; how it was run: as §2
Escherichia coli [25] = assay: Selectivity ratio of MIC for wild type Escherichia coli ATCC 25922 in presence of HSA to MIC for wild type Escherichia coli ATCC 25922; assay type: functional
Mus musculus [26] = assay: Terminal half life in CD1 mouse plasma at 10 mg/kg, iv by LC-MS/MS analysis; assay type: ADME, organism-based; conditions: in vivo

With COc1c(N2C[C@@H]3CCCN[C@@H]3C2)c(F)cc2c(=O)c(C(=O)O)cn(C3CC3)c12 [MOXIFLOXACIN] the AUC (Mus musculus [1]) was 640 ng·h/mL, the survival at 1.5 mg/kg (Mus musculus [2]) was 83% and the Fu [3] was 0.8. For the same compound, the survival at 3 mg/kg (Mus musculus [4]) was 100%.

In the case of CN(C)Cc1cc2cc3c(cc2n1C)CCCc1c-3[nH]c(=O)c(C(=O)O)c1O, the AUC (Mus musculus [5]) is reported as 3520 ng·h/mL, the MIC50 (Escherichia coli [6]) is reported as 0.5 µg/mL (≈ 1.31 µM) and the MIC90 (Escherichia coli [6]) is reported as 1 µg/mL (≈ 2.62 µM). For the same compound, the MIC50 (Acinetobacter baumannii [7]) was 2 µg/mL (≈ 5.24 µM), the MIC (Acinetobacter baumannii [7]; read-out: MIC) was 0.12 to 16 µg/mL (≈ 0.315 to 41.9 µM) and the MIC50 (Acinetobacter baumannii [8]) was 2 µg/mL (≈ 5.24 µM). For the same compound, the MIC (Acinetobacter baumannii [8]; read-out: MIC) was 0.12 to 16 µg/mL (≈ 0.315 to 41.9 µM), the MIC50 (Acinetobacter baumannii [9]) was 2 µg/mL (≈ 5.24 µM) and the MIC (Acinetobacter baumannii [9]; read-out: MIC) was 0.12 to 16 µg/mL (≈ 0.315 to 41.9 µM). For the same compound, the MIC (Escherichia coli [10]) was 0.78 µg/mL (≈ 2.04 µM), the bioavailability [11] was 42% and the MIC50 (Escherichia coli [12]) was 0.5 µg/mL (≈ 1.31 µM). It also gave an MIC90 (Escherichia coli [12]) of 1 µg/mL (≈ 2.62 µM), an MIC (Escherichia coli [12]; read-out: MIC) of 0.25 to 2 µg/mL (≈ 0.655 to 5.24 µM) and an MIC50 (Acinetobacter baumannii [13]) of 2 µg/mL (≈ 5.24 µM). For the same compound, the MIC90 (Acinetobacter baumannii [13]) was > 16 µg/mL, the MIC50 (Escherichia coli [14]) was 0.5 µg/mL (≈ 1.31 µM) and the MIC90 (Escherichia coli [14]) was 1 µg/mL (≈ 2.62 µM). For the same compound, the MIC (Escherichia coli [14]; read-out: MIC) was 0.25 to 2 µg/mL (≈ 0.655 to 5.24 µM), the Fu [3] was 0.1 and the MIC (Escherichia coli [15]) was 12.5 µg/mL. For the same compound, the MIC (Escherichia coli [16]) was 0.78 µg/mL (≈ 2.04 µM), the MIC (Klebsiella pneumoniae) was 0.78 µg/mL (≈ 2.04 µM) and the MIC50 (Escherichia coli [17]) was 0.5 µg/mL (≈ 1.31 µM). The MIC90 (Escherichia coli [17]) was 1 µg/mL (≈ 2.62 µM), the MIC (Escherichia coli [17]; read-out: MIC) was 0.25 to 2 µg/mL (≈ 0.655 to 5.24 µM) and the MIC (Escherichia coli [18]) was 1.6 µg/mL (≈ 4.19 µM). The MIC (Acinetobacter baumannii [19]) was 1.6 µg/mL (≈ 4.19 µM), the Vdss (Mus musculus [20]) was 11 L/kg and the MIC50 (Acinetobacter baumannii [21]) was 2 µg/mL (≈ 5.24 µM). It also gave an MIC (Acinetobacter baumannii [21]; read-out: MIC) of 0.12 to 16 µg/mL (≈ 0.315 to 41.9 µM), an MIC (Acinetobacter baumannii [22]) of 1.6 µg/mL (≈ 4.19 µM) and an MIC50 (Acinetobacter baumannii [23]) of 2 µg/mL (≈ 5.24 µM). The MIC (Acinetobacter baumannii [23]; read-out: MIC) was 0.12 to 16 µg/mL (≈ 0.315 to 41.9 µM), the MIC50 (Escherichia coli [24]) was 0.5 µg/mL (≈ 1.31 µM) and the MIC90 (Escherichia coli [24]) was 1 µg/mL (≈ 2.62 µM). For the same compound, the MIC (Escherichia coli [24]; read-out: MIC) was 0.25 to 2 µg/mL (≈ 0.655 to 5.24 µM), the Ratio (Escherichia coli [25]) was 4 - 16 and the “beta t1/2” value (Mus musculus [26]) was 2.9 h.
